# pIC50: −log10 of the molar value.
# How the values were obtained:
# [1] = molecular target: T1, Serine/threonine-protein kinase B-raf (Homo sapiens, UniProt P15056, V600E); test: Inhibition of B-Raf V600E mutant-mediated pERK phosphorylation in human A375 cells after 3 hrs by whole cell ELISA assay; type: cell-based, A-375
# Summary of the method: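 A375 human melanoma cells (B-Raf V600E) were seeded overnight and exposed to inhibitor for 3 h. Cells were then fixed, permeabilized and blocked overnight. Detection used anti-phospho-ERK antibody for 1 h, then an HRP conjugate, with tetramethylbenzidine read at OD 650 nm.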
# [2] = molecular target: T1, Serine/threonine-protein kinase B-raf; test: Inhibition of B-Raf V600E mutant after 2 hrs; details: in the assay text read “after 3 hrs” for “after 2 hrs”
# Summary of the method: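 Raf kinase activity measured with a biotinylated peptide substrate at 30 °C for 3 h. After the stop step, the mixture was incubated 2 h on a streptavidin-coated flashplate and counts were read by scintillation.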
# [3] = molecular target: T1, Serine/threonine-protein kinase B-raf; test: Inhibition of B-Raf V600E mutant
# Summary of the method: (§1)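 Raf kinase reaction with biotinylated peptide substrate run 3 h at 30 °C. After a stop step, the mixture is held 2 h on streptavidin-coated flashplates to capture the substrate, and the plates are read by scintillation counting.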
# [4] = molecular target: Serine/threonine-protein kinase B-raf (Homo sapiens, UniProt P15056); test: Inhibition of B-Raf; summary of the method: as §1
# Sequence of Serine/threonine-protein kinase B-raf (Homo sapiens, UniProt P15056) (P15056 whole entry): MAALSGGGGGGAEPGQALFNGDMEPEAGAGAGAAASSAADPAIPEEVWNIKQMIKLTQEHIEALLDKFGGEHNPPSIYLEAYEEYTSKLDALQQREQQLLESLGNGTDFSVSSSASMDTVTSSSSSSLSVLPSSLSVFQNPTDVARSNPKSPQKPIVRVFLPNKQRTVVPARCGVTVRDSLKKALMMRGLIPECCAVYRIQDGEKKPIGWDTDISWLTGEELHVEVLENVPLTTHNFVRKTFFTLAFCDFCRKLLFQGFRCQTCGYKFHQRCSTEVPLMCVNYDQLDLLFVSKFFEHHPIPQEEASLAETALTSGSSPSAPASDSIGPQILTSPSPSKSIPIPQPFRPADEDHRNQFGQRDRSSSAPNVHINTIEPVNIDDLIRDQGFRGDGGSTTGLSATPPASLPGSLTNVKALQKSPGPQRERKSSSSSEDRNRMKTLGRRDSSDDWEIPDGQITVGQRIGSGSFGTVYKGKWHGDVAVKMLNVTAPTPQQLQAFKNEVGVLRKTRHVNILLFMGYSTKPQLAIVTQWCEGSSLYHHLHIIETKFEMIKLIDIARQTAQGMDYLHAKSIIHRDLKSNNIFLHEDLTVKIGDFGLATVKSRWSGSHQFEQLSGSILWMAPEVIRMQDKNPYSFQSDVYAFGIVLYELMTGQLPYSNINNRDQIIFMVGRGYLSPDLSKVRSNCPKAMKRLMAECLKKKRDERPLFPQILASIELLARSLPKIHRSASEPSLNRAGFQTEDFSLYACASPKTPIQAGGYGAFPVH
# [5] = molecular target: RAF proto-oncogene serine/threonine-protein kinase (Homo sapiens, UniProt P04049); test: Inhibition of C-Raf
# Sequence of RAF proto-oncogene serine/threonine-protein kinase (P04049 whole entry): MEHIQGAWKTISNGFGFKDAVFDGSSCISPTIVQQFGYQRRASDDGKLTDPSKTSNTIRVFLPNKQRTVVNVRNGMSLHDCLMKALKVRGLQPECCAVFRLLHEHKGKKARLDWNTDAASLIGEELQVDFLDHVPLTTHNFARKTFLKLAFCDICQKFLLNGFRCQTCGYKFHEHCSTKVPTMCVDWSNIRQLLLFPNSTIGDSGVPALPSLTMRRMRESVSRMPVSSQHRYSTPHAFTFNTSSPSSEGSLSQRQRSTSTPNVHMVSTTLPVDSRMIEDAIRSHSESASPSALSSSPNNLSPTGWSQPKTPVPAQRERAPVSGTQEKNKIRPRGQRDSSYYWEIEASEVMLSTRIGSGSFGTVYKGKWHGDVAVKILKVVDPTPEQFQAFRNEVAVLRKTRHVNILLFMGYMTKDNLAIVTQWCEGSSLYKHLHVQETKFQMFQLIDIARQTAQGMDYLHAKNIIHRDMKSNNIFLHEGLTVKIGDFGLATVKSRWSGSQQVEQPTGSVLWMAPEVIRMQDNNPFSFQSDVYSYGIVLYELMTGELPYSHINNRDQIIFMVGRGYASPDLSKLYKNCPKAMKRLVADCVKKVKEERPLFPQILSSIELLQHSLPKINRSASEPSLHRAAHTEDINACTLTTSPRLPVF
# [6] = Aqueous solubility of the compound in 50 mM of potassium phosphate buffer at pH 6.8 by turbidimetric method; type: physicochemical
# Summary of the method: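 Turbidimetric kinetic solubility in 50 mM potassium phosphate buffer, pH 6.8.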
# [7] = molecular target: T1, Serine/threonine-protein kinase B-raf; test: Inhibition of B-Raf V600E mutant after 3 hrs
# [8] = Bioavailability in Sprague-Dawley rat at 0.5 to 1 mg/kg, iv and 10 mg/kg, po; type: ADME, organism-based; details: in vivo
# Summary of the method: (§2)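 Male SD rats dosed intravenously at 0.5 mg/kg or 1 mg/kg, or orally at 10 mg/kg. Plasma exposure, clearance and oral bioavailability derived from plasma levels.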
# [9] = Clearance in Sprague-Dawley rat at 0.5 to 1 mg/kg, iv and 10 mg/kg, po; type: ADME, organism-based; details: in vivo; summary of the method: as §2
# [10] = AUC in Sprague-Dawley rat at 0.5 to 1 mg/kg, iv and 10 mg/kg, po; type: ADME, organism-based; details: plasma; summary of the method: as §2
# T1 sequence (P15056 2-766 V600E limits assumed): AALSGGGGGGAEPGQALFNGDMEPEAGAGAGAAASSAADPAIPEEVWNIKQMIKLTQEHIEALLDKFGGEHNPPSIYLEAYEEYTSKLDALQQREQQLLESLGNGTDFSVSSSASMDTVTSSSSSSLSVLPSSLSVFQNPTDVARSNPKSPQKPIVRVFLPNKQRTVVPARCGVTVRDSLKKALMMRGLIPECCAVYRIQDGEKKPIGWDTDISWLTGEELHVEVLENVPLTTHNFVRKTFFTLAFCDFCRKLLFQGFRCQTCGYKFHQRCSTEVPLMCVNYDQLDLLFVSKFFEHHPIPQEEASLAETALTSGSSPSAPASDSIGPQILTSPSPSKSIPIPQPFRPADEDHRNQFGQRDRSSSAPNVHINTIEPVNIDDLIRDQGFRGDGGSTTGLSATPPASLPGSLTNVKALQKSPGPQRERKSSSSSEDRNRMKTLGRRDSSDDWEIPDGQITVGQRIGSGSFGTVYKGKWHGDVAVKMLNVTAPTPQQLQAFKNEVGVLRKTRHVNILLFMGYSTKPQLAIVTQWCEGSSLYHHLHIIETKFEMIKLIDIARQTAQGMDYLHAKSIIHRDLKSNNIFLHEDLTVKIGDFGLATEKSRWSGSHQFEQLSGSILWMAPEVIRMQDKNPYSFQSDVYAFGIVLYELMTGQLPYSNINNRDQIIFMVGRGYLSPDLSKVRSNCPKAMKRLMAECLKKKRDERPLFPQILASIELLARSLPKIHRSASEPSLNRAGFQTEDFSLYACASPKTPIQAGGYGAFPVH
pIC50 [1],pIC50 [2],SMILES,other results
7.47,8.52,O=C(c1ccc(-c2ccc3c(c2)CCNC3)s1)N1N=C(c2cccnc2)CC1c1c(O)cccc1F (racemic),
7.68,8.30,O=C(c1ccc(-c2ccc3c(c2)CCNC3)s1)N1N=C(c2cccnc2)CC1c1ccccc1O (racemic),
6.74,,O=C(c1ccc(-c2ccccn2)s1)N1N=C(c2cccnc2)CC1c1ccccc1O (racemic),pIC50 [3]: 7.64; pIC50 [4]: 7.77; pIC50 [5]: 7.57; solubility kinetic [6]: 5.8 µg/mL; pIC50 [7]: 7.64
7.41,8.52,O=C(c1ccc(-c2ccccn2)s1)N1N=C(c2cncc(CO)c2)CC1c1ccccc1O (racemic),
6.96,8.22,O=C(c1ccc(-c2cccc(CN3CCCC3)c2)s1)N1N=C(c2cccnc2)CC1c1ccccc1O (racemic),
7.68,8.52,O=C(c1ccc(-c2ccc3c(c2)CNCC3)s1)N1N=C(c2cccnc2)CC1c1c(O)cccc1F (racemic),
6.57,8.00,NCc1ccccc1-c1ccc(C(=O)N2N=C(c3cccnc3)CC2c2ccccc2O)s1 (racemic),bioavailability [8]: 76%; clearance [9]: 65 mL/min/kg; AUC [10]: 4.9 µM·h
6.68,8.15,Cc1nc(-c2ccc(C(=O)N3N=C(c4cccnc4)CC3c3ccccc3O)s2)cs1 (racemic),
7.39,8.10,O=C(c1ccc(-c2cccc(CN3CCCC3)c2)s1)N1N=C(c2cccnc2)CC1c1c(O)cccc1F (racemic),
,6.10,O=C(c1ccc(-c2ccccn2)s1)N1N=C(c2cccnc2)CC1c1ccccc1 (racemic),
6.74,,O=C(c1ccc(-c2cccc3c2CCNC3)s1)N1N=C(c2cccnc2)CC1c1c(O)cccc1F (racemic),bioavailability [8]: 89%; clearance [9]: 11.7 mL/min/kg; AUC [10]: 26 µM·h
7.05,8.05,Cn1cc(-c2ccc(C(=O)N3N=C(c4cccnc4)CC3c3ccccc3O)s2)cn1 (racemic),
5.85,7.96,O=C(c1ccc(-c2ccccn2)s1)N1N=C(c2cccnc2)CC1c1ccc(F)cc1O (racemic),
7.51,8.52,Nc1cncc(C2=NN(C(=O)c3ccc(-c4ccccn4)s3)C(c3ccccc3O)C2)c1 (racemic),
7.10,8.30,O=C(c1ccc(-c2ccccn2)s1)N1N=C(c2cccnc2)CC1c1c(O)cccc1F (racemic),
6.41,8.22,NCc1cccc(-c2ccc(C(=O)N3N=C(c4cccnc4)CC3c3ccccc3O)s2)c1 (racemic),
5.74,,O=C(c1ccco1)N1N=C(c2cccnc2)CC1c1ccccc1O (racemic),pIC50 [7]: 6.70
7.22,,O=C(c1ccc(-c2ccc3c(c2)CNC3)s1)N1N=C(c2cccnc2)CC1c1c(O)cccc1F (racemic),bioavailability [8]: 37%; clearance [9]: 15 mL/min/kg; AUC [10]: 8.4 µM·h; pIC50 [7]: 8.70
5.85,7.89,O=C(c1ccc(-c2ccccn2)s1)N1N=C(c2cccnc2)CC1c1cccc(F)c1O (racemic),

pIC50 [1],pIC50 [2],SMILES,other results
7.09,8.30,NCc1ccc(-c2ccc(C(=O)N3N=C(c4cccnc4)CC3c3ccccc3O)s2)cc1 (racemic),
7.72,8.40,O=C(c1ccc(-c2ccc3c(c2)CNC3)s1)N1N=C(c2cccnc2)CC1c1ccccc1O (racemic),bioavailability [8]: 14%; clearance [9]: 58.3 mL/min/kg; AUC [10]: 0.89 µM·h
6.92,8.52,O=C(c1ccc(-c2ccc3c(c2)CNC3)s1)N1N=C(c2cncc(CO)c2)CC1c1c(O)cccc1F (racemic),
7.60,8.40,O=C(c1ccc(-c2ccc3c(c2)CNCC3)s1)N1N=C(c2cccnc2)CC1c1ccccc1O (racemic),
7.25,8.40,NCc1ccccc1-c1ccc(C(=O)N2N=C(c3cncc(N)c3)CC2c2c(O)cccc2F)s1 (racemic),
6.55,,"O=C(c1ccc(-c2ccccn2)s1)N1N=C(c2cccnc2)CC1c1ccccc1O (single isomer, unassigned; enantiomer 1)",
5.82,7.10,Cc1ccccc1-c1ccc(C(=O)N2N=C(c3cccnc3)CC2c2ccccc2O)s1 (racemic),
< 4.60,6.17,O=C(c1ccc(-c2ccccn2)s1)N1N=C(c2cccnc2)CC1c1cccc(O)c1 (racemic),
7.20,8.52,CC(=O)Nc1cncc(C2=NN(C(=O)c3ccc(-c4ccccn4)s3)C(c3ccccc3O)C2)c1 (racemic),
7.26,8.52,Cn1cc(-c2ccc(C(=O)N3N=C(c4cccnc4)CC3c3c(O)cccc3F)s2)cn1 (racemic),
6.74,,NCc1ccccc1-c1ccc(C(=O)N2N=C(c3cncc(F)c3)CC2c2ccccc2O)s1 (racemic),pIC50 [7]: 7.68
6.85,8.30,O=C(c1ccc(-c2ccc(CO)cc2)s1)N1N=C(c2cccnc2)CC1c1ccccc1O (racemic),
7.43,8.52,NCc1ccc(-c2ccc(C(=O)N3N=C(c4cccnc4)CC3c3c(O)cccc3F)s2)cc1 (racemic),
7.07,8.15,NCc1ccccc1-c1ccc(C(=O)N2N=C(c3cccnc3)CC2c2c(O)cccc2F)s1 (racemic),bioavailability [8]: 85%; clearance [9]: 26.7 mL/min/kg; AUC [10]: 11 µM·h
7.74,8.52,Nc1cncc(C2=NN(C(=O)c3ccc(-c4ccccn4)s3)C(c3c(O)cccc3F)C2)c1 (racemic),
6.17,8.15,O=C(c1ccc(-c2ccccn2)s1)N1N=C(c2cccnc2)CC1c1cc(F)ccc1O (racemic),
7.19,8.15,NCc1ccccc1-c1ccc(C(=O)N2N=C(c3cncc(N)c3)CC2c2ccccc2O)s1 (racemic),
4.85,,"O=C(c1ccc(-c2ccccn2)s1)N1N=C(c2cccnc2)CC1c1ccccc1O (single isomer, unassigned; enantiomer 2)",

# — ChEMBL document CHEMBL1777679, “Discovery and optimization of pyrazoline compounds as B-Raf inhibitors” (Bioorg Med Chem Lett, 2010)
